An excerpt weighted towards active compounds, which were near 3.5% of everything screened.
MrgX1 antag – human MrgX1 receptor antagonism, primary screen; 310,000 compounds, 1.3% hits; B-score at 10 µM; MRGX1-HEK293 calcium flux, Fluo-4, BAM8-22 antagonism; hits give low values;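 active = calcium-response B-score plate-corrected more than 3 library SD below zero, starting fluorescence within 5 deviations, no agonist response on first addition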;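 also: peak minus trough fluorescence over baseline after final BAM8-22 challenge near maximal dose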
Target sequence (Q96LB2 whole entry, looked up): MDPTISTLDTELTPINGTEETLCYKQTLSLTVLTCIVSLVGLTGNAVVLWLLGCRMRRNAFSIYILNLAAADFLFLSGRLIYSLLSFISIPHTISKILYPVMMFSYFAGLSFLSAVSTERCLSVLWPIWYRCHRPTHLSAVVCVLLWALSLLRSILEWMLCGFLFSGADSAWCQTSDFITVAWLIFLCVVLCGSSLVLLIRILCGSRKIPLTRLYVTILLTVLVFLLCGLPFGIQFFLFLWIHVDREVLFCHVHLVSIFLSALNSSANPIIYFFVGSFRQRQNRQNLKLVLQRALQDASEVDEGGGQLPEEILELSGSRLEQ
RGS4 pot – RGS4 potentiation or activation. AID 463111. B-score at 10 µM. HEK293 M3R/inducible RGS4, carbachol calcium flux Fluo4; hits give low values. 310,000 compounds, 0.92% hits;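 active = B-score of the integrated calcium signal more than 4 SD below the library mean, with starting fluorescence not abnormally high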;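 also: negative B-score means reduced calcium response which marks RGS4 activation or potentiation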
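System – HEK293 FlpIn-TREx cells, stable M3R, doxycycline-inducible RGS4 · Reagent – ECmax carbachol challenge · Times – compound preincubation 20 min at room temperature before agonist · Technique – Fluo4 fluorescence kinetic imaging of calcium · Measure – B score of integrated Fluo4 ratio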
RGS4 block – human RGS4 inhibition. 310,000 compounds, 0.45% hits. B-score at 10 µM. P49798. HEK293 M3R/RGS4 inducible, Fluo-4 calcium flux; hits give high values; triggered by carbachol at its EC20;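 active = B-score, a plate-corrected calcium signal, over three deviations above library mean, with baseline fluorescence within five deviations of library mean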;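 also: RGS4 expression induced by doxycycline in cells with stable M3 receptor; B-score is computed from the integrated fluorescence ratio over baseline after carbachol; higher B-score means a larger calcium signal and so more RGS4 inhibition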
Target sequence (P49798 whole entry, looked up): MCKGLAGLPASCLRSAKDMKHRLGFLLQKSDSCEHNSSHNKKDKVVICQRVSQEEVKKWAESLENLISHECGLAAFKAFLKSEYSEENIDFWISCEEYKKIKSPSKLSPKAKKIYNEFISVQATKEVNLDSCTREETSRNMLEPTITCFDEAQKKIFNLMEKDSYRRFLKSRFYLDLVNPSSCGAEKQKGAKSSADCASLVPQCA
MrgX1 agonist – agonists of human MrgX1 receptor | Q96LB2 | MrgX1-HEK293 cells, Fluo-4 calcium fluorescence, agonist mode; hits give high values | B-score at 10 µM | 310,000 compounds, 0.44% hits | AID 588627;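 active = calcium response B-score plate-corrected fluorescence ratio at least 3 library SD, with starting fluorescence B-score inside 5 SD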
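Material: HEK293 cells stably expressing human MrgX1 receptor | Quantity: 15,000 cells per well | Times: Cells plated overnight, dye loaded 0.5 h 37 °C, 0.5 h room temperature | Measured by: Kinetic Fluo-4 NW fluorescence of intracellular calcium | Control set: Positive and negative controls per plate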
MrgX1 PAM – allosterically activates human MrgX1 receptor signaling. B-score at 10 µM. Q96LB2. 310,000 compounds, 0.63% hits. MrgX1-HEK293, Fluo-4 calcium flux, FDSS; hits give high values. AID 588675;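 active = plate-corrected calcium response at least 3 library SD above typical, normal starting fluorescence, not activating the receptor alone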;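 also: compound read alongside a low EC10 to EC30 dose of BAM8-22 agonist; peak minus trough fluorescence over baseline measured at the second addition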
Of the large screens only hits and unclear results are named; the others gave an inactive call; ! = not confirmed by another sample.

COc1cc(/C=N/Nc2nc(-c3ccc(S(=O)(=O)N(C)C)cc3)cs2)ccc1O	RGS4 pot -7.4
O=C1C=CC(=O)N1c1cccc(-c2ccccc2)c1	RGS4 pot -9.5
O=C1S/C(=C\c2ccc(O)c([N+](=O)[O-])c2)C(=O)N1Cc1cccc([N+](=O)[O-])c1	none
Cc1[nH]n(-c2ccccc2)c(=O)c1Sc1ccc(Cl)cc1	none
CN=c1scc(-c2cccs2)n1/N=C/c1ccc(O)c(O)c1O	MrgX1 PAM 14.3
C/C(=N\N=C(N)N)c1ccc(Cl)c(Cl)c1	MrgX1 PAM 14.1
CCN(C(=O)CN1CCN(S(=O)(=O)c2ccccc2C(F)(F)F)CC1)c1c(N)n(Cc2ccccc2)c(=O)[nH]c1=O	none
Cn1c(C(=O)OC(C(=O)NCc2ccco2)c2ccncc2)cc2sccc21 (stereo not given)	MrgX1 antag -4.65
COc1ccc(/C=N/NC(=O)c2ccc3c(c2)OCCO3)cc1[N+](=O)[O-]	none
CCN(CC)C(=O)Oc1ccc2ccccc2c1Cl	none
CCC(C)/C(C)=N/NC(=O)c1ccc(COc2ccc(Cl)c(C)c2)cc1 (stereo not given)	MrgX1 PAM 10 (no result: RGS4 pot, RGS4 block)
CCC(C)(C)NC(=O)C(c1ccc(F)cc1)N(Cc1cccc(OC)c1)C(=O)c1cnccn1 (stereo not given)	none
N=c1c(S(=O)(=O)c2ccc(Cl)cc2)cc2c(=O)n3ccccc3nc2n1C1CCCCC1	none
CCOC(=O)C1=C(CSc2nc(-c3ccccc3)ccc2C#N)OC(N)=C(C#N)C1c1cccnc1 (stereo not given)	MrgX1 antag -6.1
Cc1onc(-c2c(Cl)cccc2Cl)c1C(=O)N1CCc2ccccc21	RGS4 pot -7.6
Cc1ccc(N2CC(C(=O)OCC(=O)NNC(=O)c3ccccc3)CC2=O)cc1 (stereo not given)	none
c1ccc(Cc2noc(CN3CCN(C4CCc5ccccc5C4)CC3)n2)cc1 (stereo not given)	none
Cc1c(/C=N/NC(N)=O)c2ccccn2c1C(=O)c1ccncc1	none
Cc1csc(Nc2nc(N)c(C(=O)Nc3cc(Cl)ccc3F)o2)n1	none
COC(=O)C1=NN(C(=O)c2ccc(Cl)cc2)C(O)(c2ccccc2)C1 (stereo not given)	MrgX1 agonist 39
O=S(=O)(c1ccc(Br)cc1)N1CCCN(Cc2cccc(F)c2)CC1	RGS4 pot -8.3
COc1cc(C2CC(c3ccccc3)=NN2c2ccccc2)ccc1OCC(=O)O (stereo not given)	none
O=c1c2cc(Br)ccc2nc(-c2ccc([N+](=O)[O-])cc2)n1O	MrgX1 agonist 133
COCCSc1ccccc1C(=O)Nc1cc([N+](=O)[O-])ccc1OC	none
Cc1ccc(/C=N/NC(=O)Cc2cccn2C)cc1	MrgX1 PAM 6.7
CCc1ccc(OCC(=O)NNC(=O)Cc2c(F)cccc2Cl)cc1	MrgX1 antag -6.89
COc1ccccc1NC(=O)c1cc2ccccc2o/c1=N\O	RGS4 block 10.7
CS(=O)(=O)Nc1cccc2[nH]ncc12	none
COCCn1c(C)cc(/C=C(\C#N)C(=O)OCC(=O)N(C)c2c(N)n(Cc3ccccc3)c(=O)[nH]c2=O)c1C	none
O=C(CCNC(=O)C1CCN(S(=O)(=O)c2ccccc2)CC1)NCc1ccc(Cl)cc1Cl	none
CSc1ccc2c(c1)C(N1CCN(C)CC1)Cc1ccccc1S2 (stereo not given)	RGS4 pot -7.4!
Cc1cc(C)c(S(=O)(=O)Nc2nnc(C(C)C)s2)c(C)c1	none
COCCN1Cc2cccc(C(=O)Nc3cccnc3)c2C1=O	none (no result: RGS4 pot, RGS4 block)
CCCOc1ccc(C(C(=O)OCCN(CC)CC)c2ccccc2)cc1 (stereo not given)	MrgX1 antag -4.57, RGS4 pot -7.39
CCc1ccc2nc(N(CCCN(C)C)C(=O)c3ccc(C(=O)c4ccccc4)cc3)sc2c1	RGS4 pot -8.1
O=S(=O)(Nc1nc2ccccc2[nH]1)c1ccc2ccccc2c1	RGS4 pot -9.6
CC(NC(=O)c1ccc(NC2=NC3CS(=O)(=O)CC3S2)cc1)c1ccccc1 (stereo not given)	none
O=C(CN1CCCCCC1)Nc1ccccc1Oc1ccccc1	RGS4 pot -7.2
NC(=O)C1CCN(C2=C(Cl)C(=O)c3ccccc3C2=O)CC1	MrgX1 agonist 30
COC(=O)/C=C1/S/C(=N/NC(=O)c2ccc(Cl)cc2Cl)NC1=O	none
COc1cc2nc(SCc3c(C)noc3C)n(CCC3=CCCCC3)c(=O)c2cc1OC	RGS4 pot -8.2
O=Nc1c(-c2cccc([N+](=O)[O-])c2)nc2ncccn12	RGS4 block 6.2
COCC(=O)N1CCC(Oc2ccc(C(=O)N3CCCCCC3)cc2)CC1	none
Cc1onc(-c2ccc(Cl)cc2Cl)c1-c1csc(COc2ccccc2)n1	RGS4 pot -7.3
CCOc1ccccc1N1C(=O)CC(Nc2ccc(N3CCOCC3)cc2)C1=O (stereo not given)	MrgX1 antag -4.53
COc1cc(/C=C2/C(=N)N3N=C(CC(=O)N4CCOCC4)SC3=NC2=O)ccc1OCc1ccccc1F	MrgX1 PAM 17
CCN(Cc1ccc(C#CCCO)cc1)CC1CCCN(CCc2cccc(F)c2)C1 (stereo not given)	none
CCc1nc(SCC(=O)Nc2cc(OC)ccc2OC)c2c(C)c(C)sc2n1	none
CC(=O)c1nc(N2C(=O)CC(Cc3ccccc3)C2=O)sc1C (stereo not given)	none
Cc1c(C(=O)OCc2nc3scc(-c4ccccc4)c3c(=O)[nH]2)cccc1[N+](=O)[O-]	none
CCCCCCCCCC[n+]1cccc2c3ccccc3ccc21	RGS4 pot -10.3 (no result: MrgX1 antag, MrgX1 agonist, MrgX1 PAM)
CC1CCCN(Cc2ccc(OCc3ccccc3)cc2)C1 (stereo not given)	RGS4 pot -7.6
COCc1[nH][nH]c(=O)c1/C=N/N1CCOCC1	none
COc1ccc2oc(=O)cc(-c3cc4cccc(OC)c4o3)c2c1	none
CC1Cc2cc(/C(O)=C3/C(=O)C(=O)N(CCCn4ccnc4)C3c3ccc(F)cc3)ccc2O1 (stereo not given)	none
COc1ccc(NS(=O)(=O)c2csc(C(=O)N3CCCC3)c2)c(OC)c1	none
CN(C)C1(CNC(=O)C2CCN(S(=O)(=O)c3cc(Cl)ccc3Cl)CC2)CCCCC1	none
CCN(CC)CCNC(=O)c1ccc(NC(=O)Cc2ccccc2F)cc1	none
COC(=O)C1CCN(CC(=O)Nc2cc(Cl)ccc2OC)CC1	MrgX1 PAM 20.9
COc1ccccc1-c1cc(C(F)(F)F)nc(S(C)(=O)=O)n1	none
CCOC(=O)CCS(=O)(=O)c1ccc(-c2ccc(S(=O)(=O)CCC(=O)OCC)cc2)cc1	MrgX1 antag -7.1
O=C(NC1=C(Nc2ccc(Cl)cc2)C(=O)c2ccccc2C1=O)c1ccccc1	none
Cc1ccc(COn2c(-c3ccc(Cl)cc3Cl)nc3ncccc32)cc1	RGS4 pot -8.65
Cc1ccc(S(=O)(=O)N2CC(C(=O)O)=CC[C@H]2c2ccc(Cl)cc2)cc1	none (no result: RGS4 pot, RGS4 block)
O=C1OC(c2ccc(Br)cc2)=N/C1=C\N1CCCCC1	MrgX1 antag -5.59
